The values below come from PubChem BioAssay AID504469 (NMMLSC, 2011).

Activity calls are given as the source filed them.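 How the source made its calls: active means compounds whose fitted GFP dose response EC50 is at or below 33 microM; inactive means the rest.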

Test [1] concerns S. cerevisiae LAP4-GFP strain, flow cytometry fluorescence, 3 h. Nature of the test: LAP4-GFP expression modulation, dose response, SAR follow-up, cell-based, KU SAR set 2, flow cytometry (AID 504469). A digest of the protocol: (§1)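 System: S. cerevisiae LAP4-GFP yeast strain; buffer or medium: synthetic complete medium; incubation: compound exposure 3 h at 30 °C with rotation; signal: Flow-cytometric GFP fluorescence in kMESF units; read-out basis: EC50 of background-corrected GFP signal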
For orientation: In flow cytometry, cells or beads pass a laser one at a time.

Assay in test [2]: as above
As to conditions: S. cerevisiae LAP4-GFP strain, flow cytometry fluorescence, 3 h. The method, boiled down:
as §1

Consider `CNc1nc(N)c(C(=O)c2ccc(C)c(C)c2)c(Nc2cccc(Cl)c2)n1`, for which the EC50 in test [1] was 80.9 µM (inactive).
Regarding `O=[N+]([O-])c1c(NC2CCCCC2)nc(NCc2ccccc2)nc1N1CCOCC1`, the GFP fluorescence (kMESF) in test [2] (at 300 µM (top of the series)) was 4.34 kMESF (inactive).
In the case of `COc1ccccc1-c1cc(Nc2cc(C)[nH]n2)nc(NCc2ccccc2)n1`, the GFP fluorescence (kMESF) in test [2] (at 300 µM (top of the series)) was 4.66 kMESF (inactive).
Turning to `Cc1cc(Nc2cc(Nc3ccccc3)nc(NCc3ccccc3)n2)n[nH]1`, in test [2] (at 300 µM (top of the series)), the GFP fluorescence (kMESF) is 4.28 kMESF (inactive).
Regarding `Cc1cc(Nc2cc(-c3ccccc3)nc(NCc3ccccc3)n2)n[nH]1`, in test [2] (at 300 µM (top of the series)), the GFP fluorescence (kMESF) was 4.41 kMESF (inactive).
For `CNc1nc(N)c([N+](=O)[O-])c(Nc2cccc(OC)c2)n1`, the GFP fluorescence (kMESF) in test [2] (at 100 µM (top of the series)) was 6.21 kMESF (inactive).
As for `COc1cccc(-c2cc(Nc3cc(C)[nH]n3)nc(NCc3ccccc3)n2)c1`, the GFP fluorescence (kMESF) in test [2] (at 300 µM (top of the series)) was 4.54 kMESF (inactive).
With `CNc1nc(N)c([N+](=O)[O-])c(Nc2ccccc2F)n1`, the GFP fluorescence (kMESF) in test [2] (at 100 µM (top of the series)) is 6.21 kMESF (inactive).
Consider `CCNc1nc(NC2CCCCC2)c([N+](=O)[O-])c(N2CCOCC2)n1`, for which, in test [2] (at 100 µM (top of the series)), the GFP fluorescence (kMESF) is 6.5 kMESF (inactive).
Turning to `CCNc1nc(N)c([N+](=O)[O-])c(Nc2cccc(Cl)c2)n1`, in test [2] (at 100 µM (top of the series)), the GFP fluorescence (kMESF) is 6.21 kMESF (inactive).
With `COC(=O)c1cccc(-c2cc(Nc3cc(C)[nH]n3)nc(NCc3ccccc3)n2)c1`, the GFP fluorescence (kMESF) in test [2] (at 300 µM (top of the series)) is 4.28 kMESF (inactive).
The same measure, in the same setting: in the case of `CNc1nc(N)cc(Nc2ccccc2F)n1` it was 4.66 kMESF (inactive).
On the same count and under the same terms, in the case of `CCOC(=O)c1c(N)nc(NC)nc1Nc1cccc(F)c1` it was 4.41 kMESF (inactive).
In the case of `CNc1nc(NC)c([N+](=O)[O-])c(Nc2cccc(Cl)c2)n1`, the GFP fluorescence (kMESF) in test [2] (at 100 µM (top of the series)) is 6.28 kMESF (inactive).
On the same count and under the same terms, the same measure for `CNc1nc(N)c([N+](=O)[O-])c(Nc2cccc(Oc3ccccc3)c2)n1`: 6.57 kMESF (inactive).
Regarding `CNc1nc(NC2CCCCC2)c([N+](=O)[O-])c(N2CCOCC2)n1`, in test [2] (at 100 µM (top of the series)), the GFP fluorescence (kMESF) is 6.42 kMESF (inactive).
Take `CNc1nc(N)c([N+](=O)[O-])c(Nc2ccccc2Br)n1`: the GFP fluorescence (kMESF) in test [2] (at 100 µM (top of the series)) was 6.28 kMESF (inactive).
Turning to `CNc1nc(N)cc(Oc2cccc(Cl)c2)n1`, the GFP fluorescence (kMESF) in test [2] (at 300 µM (top of the series)) is 4.73 kMESF (inactive).
As for `CNc1nc(N)cc(Nc2cccc(Cl)c2)n1`, the EC50 in test [1] is 101 µM (inactive).
Take `CNc1nc(N)c([N+](=O)[O-])c(Nc2cccc(Br)c2)n1`: in test [2] (at 100 µM (top of the series)), the GFP fluorescence (kMESF) was 6.21 kMESF (inactive).

For orientation: EC50 means the midpoint of the concentration-response curve.
